Screening data (PubChem BioAssay)
INS-1E GSIS act – primary screen for activators of insulin secretion dependent on glucose, INS-1E cells, GLuc reporter luminescence; INS-1E GLuc reporter insulin secretion, 2-3 h; activation, % at 16.6 µM; actives 0.61% (n = 370,000);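 active means lowest replicate activation of at least 40%, so every replicate reaches that level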;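 further: 0% = median of neutral control wells and 100% = median of IBMX positive control wells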
Env fusion inh – inhibitors of HIV Env-mediated cell fusion | AID 651610 | actives 1.1% (n = 360,000) | inhibition, % at 12.3 µM | HeLa-JRFL Env/CEM21 cell fusion, luciferase;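 active means mean replicate inhibition score of at least 50 and every replicate individually at or above 50; inconclusive means only one of the two criteria met; inactive means mean below 50 and not all replicates reaching 50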;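 further: 0% = plate neutral controls and 100% = maraviroc near 300 nM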
Ecoli rRNA inh – inhibits bacterial ribosomal RNA function over humanized ribosomes; GFP signal change (wild-type ribosome), % (no concentration beside the values); E. coli WT GFP vs humanized-ribosome RFP mutants, fluorescence, 24 h; active compounds read low; DMSO median 0, no signal -100; actives 1.6% (n = 350,000);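 active means significant combined selectivity score with lowered wild-type GFP, culture density cut under 30%, mutant RFP and density less affected; inactive means any of these conditions unmet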
F508del corr – CFTR F508del correction in bronchial cells | actives 0.36% (n = 350,000) | AID 720511 | CFBE cells, YFP halide quenching; stimulated with forskolin plus potentiator P3; % fluorescence drop versus neutral controls | activity (quench increase), % at 7.58 µM;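 active means mean added fluorescence quench of at least 8% versus neutral control, with both replicates also reaching 8%; inconclusive means only one of the mean or replicate conditions met; inactive means mean below 8% and not both replicates reaching 8%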;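 further: cells transiently co-express mutant CFTR-F508del with the halide-sensitive YFP; corrector assay measuring rescue of mutant channel to the surface after 24 h compound exposure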
Cneo AK release – Cryptococcus neoformans lysis via adenylate kinase release | lysis activity, % at 15 µM | C. neoformans lysis, adenylate kinase release luminescence, 4 h; normalised: neutral wells 0, clomiphene wells 100 | actives 0.2% (n = 360,000);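 active means mean lysis activity across replicates of at least 80%, whatever share of replicates individually reach that level; inactive means mean lysis activity below 80%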
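Material – log-phase Cryptococcus neoformans yeast cells · Input – 5 × 10^6 yeast cells/mL · Medium – fresh YPD growth medium · Doses – single compound concentration per well · Timing – static 4 h at 37 °C with compound, 1 h detection · Detection – adenylate kinase release luminescence · Read-out – signal increase indicating cell lysis · Control set – Clomiphene as positive lysis control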
miR-122 sensor – inhibitors of miR-122 in Huh7 cells | Huh7 miR-122 Renilla luciferase sensor, 48 h; neutral wells = 0, positive control = 100 | activation (reporter increase), % at 12.5 µM | actives 0.3% (n = 340,000);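 active means mean replicate activation score at least 90 and every replicate individually at or above 90; inconclusive means only one of the two criteria met; inactive means neither criterion met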;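 further: higher luciferase means less miR-122 activity so hits act as miR-122 inhibitors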
An asterisk follows results filed as active; ? = inconclusive; nt = no result shown; ! = not confirmed by another sample; [ ] = dose if it differs, or a comment. Most compounds without a hit are left out; they make up all but 3.1% or so of the library.

SMILES | INS-1E GSIS act | Env fusion inh | Ecoli rRNA inh | F508del corr | Cneo AK release | miR-122 sensor
O=C(NNc1nc2c(F)cccc2s1)c1cc(=O)c2ccccc2o1 | -5 | -13 | -51* | -2 | -1 | 0
CO[C@@H]1CN(C)C(=O)c2cc(NC(=O)NC3CCCC3)ccc2OC[C@H](C)N(CC2CC2)C[C@H]1C | 13 | nt | 3 | nt | nt | nt
CON(C)c1nc(OCCNC(=O)COc2ccc(Cl)cc2C)nc(N(C)C)n1 | nt | 163* | nt | nt | 2 | -6
O=C(c1ccccc1)C(O)(Cc1ccccc1)c1ccccc1 (centres undefined) | -28 | 10 | -45 | 2 | -1 | 168*
COC(=O)[C@@H](Cc1ccccc1)N(Cc1ccccc1)S(=O)(=O)N(Cc1ccccc1)[C@H](Cc1ccccc1)C(=O)OC | 3 | 40 | 9 | 3 | -1 | nt
COc1ccc(CCNC(=O)COC(=O)c2ccccc2NCCO)cc1OC | 83* | nt | -1 | 0 | 4 | 6
Cc1noc(C)c1S(=O)(=O)Nc1ccc2c(c1)CC(=O)N([C@@H](C)CO)C[C@@H](C)[C@H](CN(C)S(=O)(=O)c1c(C)noc1C)O2 | -3 | -1[16.7 µM] | 4 | 3 | -13 | 0[16.7 µM]
CO[C@H]1CN(C)C(=O)c2cc(NS(=O)(=O)c3ccccc3F)ccc2OC[C@H](C)NC[C@H]1C | 6 | 15[16.7 µM] | 3 | 1 | -1 | 5[16.7 µM]
O=C(CCCNC(=O)c1ccc(Cl)cc1)Nc1nccs1 | -3 | -16 | 3 | 0 | 87* | nt
CCc1ccc(NS(=O)(=O)c2ccc3[nH]c(=O)[nH]c3c2)cc1 | 13 | 13 | 2 | 1 | 0 | -4
COc1ccccc1N(CC(=O)Nc1ccccc1C(=O)NC(C)C)S(C)(=O)=O | 1 | nt | 2 | nt | 1 | nt
CCCNC(=O)N1CC2(CCN(Cc3ccncc3)CC2)c2c(n(C)c3cc(OC)ccc23)[C@H]1CO | -7 | nt | 2 | 0 | nt | nt
O=C(C[C@@H]1C[C@H]2c3cc(NC(=O)C4CCOCC4)ccc3O[C@H]2[C@H](CO)O1)NCc1ccccc1F | -9 | 87*[16.7 µM] | 1 | -2 | 0 | -3[16.7 µM]
O=C(C1CCCCC1)N1CC2(C1)[C@@H](c1ccccc1)[C@@H](CO)N2Cc1ccc(Cl)cc1 | -32 | nt | -38 | 2 | nt | nt
C[C@H](CO)N1C[C@H](C)[C@H](CN(C)C)Oc2ccc(NC(=O)CCCCCC(=O)Nc3ccccc3N)cc2C1=O | -15 | nt | 3 | 4 | nt | nt
CCN(CC(O)CON=C1c2ccccc2-c2ccccc21)S(=O)(=O)c1ccc(Cl)cc1 (centres undefined) | 3 | 77* | nt | nt | nt | nt
O=C(Nc1ccc(Cl)c(Cl)c1)N[C@H]1CC[C@H](CCn2cc(C3CCCCC3)nn2)O[C@H]1CO | 0 | 2[16.7 µM] | -7 | -1 | 3 | nt
COCC(=O)N1CC2(C1)[C@H](c1ccc(-c3ccc(F)cc3)cc1)[C@H](CO)N2C(C)=O | -11 | nt | -2 | 1 | nt | nt
Fc1ccccc1CNC(=S)NCc1ccc(Cl)cc1 | -27 | nt | -29 | -2 | 194* | nt
Cc1oc2c(CN3CCOCC3)c(O)ccc2c(=O)c1-c1ccccc1 | -1 | nt | -24* | -3 | 1 | -2
CN(C)S(=O)(=O)c1ccc2c(c1)nc(CCC(=O)NCc1ccc(Cl)cc1)n2C | -3 | 6 | -5 | -1 | nt | 11
Cc1cc(C)nc(N(C#N)Cc2cccc(Cl)c2)n1 | -3 | 8 | -38 | 11* | nt | nt
CC(=O)c1c(C)[nH]c(C(=O)CSc2nnc(C3CCCCC3)n2N)c1C | nt | 64* | nt | nt | 1 | nt
O=C(NCC[C@@H]1CC[C@@H](NS(=O)(=O)c2cccc(F)c2)[C@@H](CO)O1)C1CCCCC1 | 9 | -12[16.7 µM] | 0 | 1 | 0 | nt
Cc1cc(C)cc(C(O)c2ncc(-c3ccccc3C)[nH]2)c1 (centres undefined) | -28 | -4 | -10 | 0 | 2 | nt
SMILES | INS-1E GSIS act | Env fusion inh | Ecoli rRNA inh | F508del corr | Cneo AK release | miR-122 sensor
COc1ccccc1NS(=O)(=O)c1cc([N+](=O)[O-])ccc1N/N=C/c1c(C)[nH]c2ccccc12 | -29 | 9 | nt | nt | -9 | 20
O=C(Nc1ccc(F)cc1)N1C[C@@H]2[C@H](c3ccccc31)[C@H](CO)N2Cc1cocn1 | -13 | nt | -3 | 1 | 91* | -3[16.7 µM]
COn1c(SCc2ccc(C)cc2C)nc2ccccc2c1=O | nt | 57* | nt | nt | -4 | 3
O=C(C[C@@H]1C[C@H]2c3cc(NC(=O)Nc4ccccc4)ccc3O[C@H]2[C@H](CO)O1)NC1CCCC1 | -4 | -14[16.7 µM] | -11 | -6 | -2 | -2[16.7 µM]
COc1cccc(C(=O)Nc2nc3ccccc3s2)c1 | -8 | -153 | -30* | -2 | -16 | -7
CCOC(=O)C(=N/O)/C(C)=N/NC(=O)C(=O)Nc1ccc(Cl)cc1 | 6 | 10 | -20* | -1 | 2 | nt
Cc1cccc(NC(=S)N/N=C/c2ccc([N+](=O)[O-])s2)c1 | nt | 105* | nt | nt | 2 | -1
CC(C(=O)NC1CCCC1)N1CCN(S(=O)(=O)c2ccc(C(C)(C)C)cc2)CC1 (centres undefined) | -16 | -9 | 3 | 13* | -2 | -2
CCCN(C)C[C@@H]1OCCCC[C@@H](C)Oc2ccc(NC(=O)CCC(F)(F)F)cc2C(=O)N([C@@H](C)CO)C[C@@H]1C | -1 | 5[16.7 µM] | 1 | 2 | -6 | -5[16.7 µM]
C[C@H]1CN([C@@H](C)CO)C(=O)c2c(c3ccccc3n2C)-c2ccccc2CO[C@H]1CN(C)C(=O)Cc1ccccc1 | -11 | 57*[16.7 µM] | -11 | -1 | 0 | nt
COc1ccc(NC(=O)N[C@H]2CC[C@H](CCn3cc(C4(O)CCCC4)nn3)O[C@@H]2CO)cc1 | 2 | -3[16.7 µM] | 1 | 2 | -2 | nt
COc1ccc(C(=O)Nc2ccccc2C(=O)NCc2cccnc2)cc1OC | 41* | -32 | 7 | -1 | 0 | 2
Cc1cccc(CN2CCSCCS2(=O)=O)c1 | 17 | 61* | -8 | -1 | nt | nt
CCCCN(C(C)=O)c1ccc2c(c1)C1CC2CCN1C(=O)OCc1ccccc1 (centres undefined) | -31 | 63* | -28 | 5 | 1 | -6
CN(C)CCCNC(=O)C[C@H]1CC[C@@H](NC(=O)Cc2cccnc2)[C@@H](CO)O1 | 9 | -15[16.7 µM] | 2 | 4 | -4 | nt
COc1ccc(-n2cc(CNCc3cccnc3)c(-c3cccc(F)c3)n2)cc1 | -19 | -3 | -39 | 1 | 1 | -7
Cc1c(NC(=S)N/N=C/c2ccc(O)cc2)c(=O)n(-c2ccccc2)n1C | nt | nt | nt | nt | 0 | 3
CN(Cc1cnc2nc(N)nc(N)c2n1)c1ccc(C(=O)N[C@@H](CCC(=O)O)C(=O)O)cc1 | 11 | 62*! | nt | -1 | -1 | -9
Cc1cccc(-n2ccnc2SCC(=O)Nc2cc(C)on2)c1 | nt | nt | nt | nt | 2 | -6
COc1ccccc1NC(=O)CN(c1ccc(C23CC4CC(CC(C4)C2)C3)cc1)S(C)(=O)=O | 10 | 104* | nt | nt | 3 | -4
CNC[C@@H]1Oc2cc(Br)ccc2S(=O)(=O)N([C@H](C)CO)C[C@H]1C | 15 | 10 | 16 | 2 | 100*! | -5
